Experiments:
Format in all cases: cell-based
[1] = target: T1, Estrogen receptor (Homo sapiens) (UniProt P03372); test: Downregulation of ERalpha expression in human MCF7 cells after 6 hrs by Western blot method
T1 sequence (whole entry): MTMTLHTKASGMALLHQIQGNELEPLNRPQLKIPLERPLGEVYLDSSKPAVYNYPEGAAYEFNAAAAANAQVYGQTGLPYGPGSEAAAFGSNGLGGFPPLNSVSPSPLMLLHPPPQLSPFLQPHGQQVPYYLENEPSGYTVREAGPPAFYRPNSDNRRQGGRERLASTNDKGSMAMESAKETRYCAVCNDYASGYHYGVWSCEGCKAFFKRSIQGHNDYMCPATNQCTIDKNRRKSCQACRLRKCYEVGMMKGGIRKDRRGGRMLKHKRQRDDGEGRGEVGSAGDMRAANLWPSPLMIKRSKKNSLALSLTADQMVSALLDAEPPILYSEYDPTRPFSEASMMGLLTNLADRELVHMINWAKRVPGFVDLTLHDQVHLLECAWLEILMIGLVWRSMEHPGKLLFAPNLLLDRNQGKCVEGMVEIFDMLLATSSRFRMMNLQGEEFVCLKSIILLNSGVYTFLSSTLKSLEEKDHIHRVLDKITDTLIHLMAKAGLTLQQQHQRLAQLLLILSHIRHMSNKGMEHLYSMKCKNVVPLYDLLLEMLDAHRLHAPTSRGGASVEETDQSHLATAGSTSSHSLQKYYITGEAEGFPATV
Outline: (§1)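 MCF-7 cells kept in DMEM with 10% FBS, kanamycin and 10 μg/mL insulin, then exposed to compounds for 6 h. Lysates made in SDS buffer (0.1 M Tris-HCl pH 8.0, 10% glycerol, 1% SDS), boiled, BCA-normalized and run on SDS-PAGE. Blots probed with anti-ERα, AR, AhR or VDR and β-actin or lamin B. Chemiluminescence quantified as target/loading-protein ratio; means ± S.E., n=3.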

[2] = target: T2, Aryl hydrocarbon receptor (Homo sapiens, UniProt P35869); test: Downregulation of AhR expression in human MCF7 cells at 1 uM after 6 hrs by Western blot method relative to lamin B; conditions: mcf7, 6 h; outline: as §1
T2 sequence (P35869 whole entry): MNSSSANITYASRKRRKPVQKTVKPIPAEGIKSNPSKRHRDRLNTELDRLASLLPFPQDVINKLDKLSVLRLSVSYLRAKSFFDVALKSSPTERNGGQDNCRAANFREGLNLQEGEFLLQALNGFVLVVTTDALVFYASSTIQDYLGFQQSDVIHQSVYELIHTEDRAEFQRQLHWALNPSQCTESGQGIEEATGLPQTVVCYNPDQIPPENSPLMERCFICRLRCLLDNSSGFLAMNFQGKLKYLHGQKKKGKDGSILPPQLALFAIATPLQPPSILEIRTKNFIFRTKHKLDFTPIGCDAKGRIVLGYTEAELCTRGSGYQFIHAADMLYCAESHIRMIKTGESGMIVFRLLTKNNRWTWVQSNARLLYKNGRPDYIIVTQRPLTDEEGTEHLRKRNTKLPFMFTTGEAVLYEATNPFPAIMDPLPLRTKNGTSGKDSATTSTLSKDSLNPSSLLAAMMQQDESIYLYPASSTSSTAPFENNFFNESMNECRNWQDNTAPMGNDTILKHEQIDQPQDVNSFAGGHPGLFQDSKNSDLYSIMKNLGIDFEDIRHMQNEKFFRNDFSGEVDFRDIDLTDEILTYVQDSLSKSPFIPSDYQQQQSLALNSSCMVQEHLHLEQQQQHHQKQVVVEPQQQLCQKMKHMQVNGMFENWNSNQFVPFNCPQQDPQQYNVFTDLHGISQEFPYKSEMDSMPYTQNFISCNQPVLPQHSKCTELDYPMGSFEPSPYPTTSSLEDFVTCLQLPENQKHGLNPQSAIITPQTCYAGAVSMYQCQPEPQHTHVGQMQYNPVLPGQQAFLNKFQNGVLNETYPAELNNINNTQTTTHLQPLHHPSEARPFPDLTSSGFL

[3] = target: T3, Androgen receptor (Homo sapiens) (UniProt P10275); test: Downregulation of androgen receptor expression in human MCF7 cells at 10 uM after 6 hrs by Western blot method relative to lamin B; outline: as §1
T3 sequence (whole entry): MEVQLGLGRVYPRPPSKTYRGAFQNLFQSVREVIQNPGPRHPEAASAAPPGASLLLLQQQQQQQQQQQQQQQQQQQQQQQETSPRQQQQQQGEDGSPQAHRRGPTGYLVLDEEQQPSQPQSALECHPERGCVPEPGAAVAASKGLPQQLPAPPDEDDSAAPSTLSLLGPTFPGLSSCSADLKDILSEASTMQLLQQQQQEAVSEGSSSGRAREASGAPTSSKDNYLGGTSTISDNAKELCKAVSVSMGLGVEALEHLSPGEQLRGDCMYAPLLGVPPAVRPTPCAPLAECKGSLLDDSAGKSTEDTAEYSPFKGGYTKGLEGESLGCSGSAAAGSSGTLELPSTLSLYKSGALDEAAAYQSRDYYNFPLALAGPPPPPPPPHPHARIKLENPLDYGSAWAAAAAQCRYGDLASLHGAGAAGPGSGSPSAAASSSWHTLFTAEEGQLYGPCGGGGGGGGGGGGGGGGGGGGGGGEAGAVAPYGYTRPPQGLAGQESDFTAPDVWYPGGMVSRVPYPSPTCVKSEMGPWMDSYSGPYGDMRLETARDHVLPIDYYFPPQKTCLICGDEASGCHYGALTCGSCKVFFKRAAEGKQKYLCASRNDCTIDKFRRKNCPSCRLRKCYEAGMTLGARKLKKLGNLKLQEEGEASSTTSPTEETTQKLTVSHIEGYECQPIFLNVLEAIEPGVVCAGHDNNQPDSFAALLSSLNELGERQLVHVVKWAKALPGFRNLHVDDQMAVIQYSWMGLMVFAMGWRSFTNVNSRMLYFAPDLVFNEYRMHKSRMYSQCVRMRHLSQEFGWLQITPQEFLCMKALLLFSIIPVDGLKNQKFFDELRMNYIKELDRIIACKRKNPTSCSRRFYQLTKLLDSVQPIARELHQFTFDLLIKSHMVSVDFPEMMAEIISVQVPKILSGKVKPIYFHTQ

[4] = target: T2, Aryl hydrocarbon receptor; test: Downregulation of AhR expression in human MCF7 cells at 3 uM after 6 hrs by Western blot method relative to lamin B; conditions: mcf7, 6 h; outline: as §1
[5] = target: T2, Aryl hydrocarbon receptor; test: Downregulation of AhR expression in human MCF7 cells at 10 uM after 6 hrs by Western blot method relative to lamin B; conditions: mcf7, 6 h; outline: as §1

CCCCCCCCCCNCCOc1ccc(C(CCC)(CCC)c2ccc(O)c(C)c2)cc1C
Activity [1]: Dose-dependent effect | Activity [2]: 87% | Activity [3]: 98% | Activity [4]: 80% | Activity [5]: 81%
